How the values were obtained:
Assay type in all cases: ADME, organism-based
[1] = Tmax in MRP2 knockout Sprague-Dawley rat at 20 mg/kg, po by LC-MS/MS analysis; parameters: dose 20 mg/kg, route oral; settings: in vivo
In short: (§1)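 Male Sprague-Dawley rats (knockout or wild type, matched for age and weight) with femoral artery and vein cannulas, recovered ≥2 days. In an i.v./oral crossover with a 3-day washout, sulfasalazine was given by oral gavage at 20 mg/kg in 0.5% carboxymethyl cellulose/PBS pH 7.4. Arterial plasma was sampled 0–24 h and analysed by LC-MS/MS (1–5000 ng/ml). Noncompartmental analysis; n = 4 to 8.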

[2] = Cmax in MRP2-deficient Wistar rat at 5 mg/kg, po by LC-MS/MS analysis; parameters: dose 5 mg/kg, route oral; settings: in vivo
[3] = Volume of distribution at steady state in BCRP knockout Sprague-Dawley rat at 5 mg/kg, iv by LC-MS/MS analysis; parameters: dose 5 mg/kg, route intravenous; settings: in vivo, read-out: Vdss
In short: (§2)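 Male Sprague-Dawley knockout rats or wild-type rats matched for age and weight, with femoral artery and vein cannulas. Crossover design: sulfasalazine 5 mg/kg iv bolus (water, pH 9–10) on day 0, then 20 mg/kg oral gavage (0.5% carboxymethyl cellulose in PBS, pH 7.4) on day 3. Arterial plasma collected 0–24 h. Sulfasalazine and sulfapyridine measured by LC-MS/MS; noncompartmental parameters; mean ± S.D., n = 4 to 8.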

[4] = Tmax in MDR1A knockout Sprague-Dawley rat at 20 mg/kg, po by LC-MS/MS analysis; parameters: dose 20 mg/kg, route oral; settings: in vivo; in short: as §1
[5] = Volume of distribution at steady state in MDR1A knockout Sprague-Dawley rat at 5 mg/kg, iv by LC-MS/MS analysis; parameters: dose 5 mg/kg, route intravenous; settings: in vivo, read-out: Vdss; in short: as §2
[6] = Volume of distribution at steady state in wild-type Sprague-Dawley rat at 5 mg/kg, iv by LC-MS/MS analysis; parameters: dose 5 mg/kg, route intravenous; settings: in vivo, read-out: Vdss; in short: as §2
[7] = Tmax in wild-type Sprague-Dawley rat at 20 mg/kg, po by LC-MS/MS analysis; parameters: dose 20 mg/kg, route oral; settings: in vivo; in short: as §1
[8] = Tmax in wild-type Wistar rat at 5 mg/kg, po by LC-MS/MS analysis; parameters: dose 5 mg/kg, route oral; settings: in vivo
[9] = Half life in BCRP knockout Sprague-Dawley rat at 20 mg/kg, po by LC-MS/MS analysis; parameters: dose 20 mg/kg, route oral; settings: in vivo; in short: as §2
[10] = Clearance in MDR1A knockout Sprague-Dawley rat at 5 mg/kg, iv by LC-MS/MS analysis; parameters: dose 5 mg/kg, route intravenous; settings: in vivo
In short: (§3)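 Male Sprague-Dawley knockout or age/weight-matched wild-type rats with femoral artery and vein cannulas. Crossover design: day 0 i.v. bolus 5 mg/kg sulfasalazine in water at pH 9–10, then day 3 gavage 20 mg/kg in 0.5% carboxymethyl cellulose/PBS pH 7.4. Arterial plasma was sampled to 24 h. Sulfasalazine and sulfapyridine were measured by LC-MS/MS (1–5000 ng/ml). Parameters are noncompartmental; n = 4–8, mean ± S.D.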

[11] = Half life in MRP2-deficient Wistar rat at 5 mg/kg, iv by LC-MS/MS analysis; parameters: dose 5 mg/kg, route intravenous; settings: in vivo
In short: (§4)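 Male Wistar wild-type rats and Mrp2-deficient TR⁻ rats with femoral artery and vein cannulas. Sulfasalazine given as an iv bolus (5 mg/kg, water at pH 9–10) and by oral gavage, each followed by arterial plasma sampling over 24 h. Sulfasalazine and sulfapyridine measured by LC-MS/MS; noncompartmental parameters; mean ± S.D., n = 3.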

[12] = Half life in MDR1A knockout Sprague-Dawley rat at 5 mg/kg, iv by LC-MS/MS analysis; parameters: dose 5 mg/kg, route intravenous; settings: in vivo; in short: as §2
[13] = Oral bioavailability in MRP2-deficient Wistar rat at 5 mg/kg by LC-MS/MS analysis; settings: in vivo; in short: as §4
[14] = AUC (infinity) in wild-type Wistar rat at 5 mg/kg, iv by LC-MS/MS analysis; parameters: time infinity, dose 5 mg/kg, route intravenous; settings: plasma
In short: (§5)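 Male Wistar wild-type or Mrp2-deficient TR⁻ rats with femoral artery and vein cannulas. Sulfasalazine was given as a 5 mg/kg i.v. bolus and as a 20 mg/kg oral dose. Arterial plasma was sampled to 24 h and analysed for parent and sulfapyridine by LC-MS/MS. Noncompartmental parameters; n = 3, mean ± S.D.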

[15] = AUC (infinity) in MDR1A knockout Sprague-Dawley rat at 5 mg/kg, iv by LC-MS/MS analysis; parameters: time infinity, dose 5 mg/kg, route intravenous; settings: plasma; in short: as §3
[16] = AUC (infinity) in wild-type Wistar rat at 5 mg/kg, po by LC-MS/MS analysis; parameters: time infinity, dose 5 mg/kg, route oral; settings: plasma
[17] = AUC (infinity) in wild-type Sprague-Dawley rat at 5 mg/kg, iv by LC-MS/MS analysis; parameters: time infinity, dose 5 mg/kg, route intravenous; settings: plasma; in short: as §3
[18] = Half life in MRP2 knockout Sprague-Dawley rat at 5 mg/kg, iv by LC-MS/MS analysis; parameters: dose 5 mg/kg, route intravenous; settings: in vivo; in short: as §2
[19] = Half life in MDR1A knockout Sprague-Dawley rat at 20 mg/kg, po by LC-MS/MS analysis; parameters: dose 20 mg/kg, route oral; settings: in vivo; in short: as §2
[20] = Cmax in BCRP knockout Sprague-Dawley rat at 20 mg/kg, po by LC-MS/MS analysis; parameters: dose 20 mg/kg, route oral; settings: in vivo; in short: as §3
[21] = Oral bioavailability in wild-type Wistar rat at 5 mg/kg by LC-MS/MS analysis; settings: in vivo; in short: as §4
[22] = Clearance in MRP2-deficient Wistar rat at 5 mg/kg, iv by LC-MS/MS analysis; parameters: dose 5 mg/kg, route intravenous; settings: in vivo; in short: as §5
[23] = Half life in wild-type Wistar rat at 5 mg/kg, po by LC-MS/MS analysis; parameters: dose 5 mg/kg, route oral; settings: in vivo; in short: as §4
[24] = Oral bioavailability in wild-type Sprague-Dawley rat at 20 mg/kg by LC-MS/MS analysis; settings: in vivo; in short: as §2
[25] = AUC (infinity) in MRP2-deficient Wistar rat at 5 mg/kg, iv by LC-MS/MS analysis; parameters: dose 5 mg/kg, route intravenous, time infinity; settings: plasma; in short: as §5
[26] = Clearance in wild-type Sprague-Dawley rat at 5 mg/kg, iv by LC-MS/MS analysis; parameters: dose 5 mg/kg, route intravenous; settings: in vivo; in short: as §3
[27] = Clearance in BCRP knockout Sprague-Dawley rat at 5 mg/kg, iv by LC-MS/MS analysis; parameters: dose 5 mg/kg, route intravenous; settings: in vivo; in short: as §3
[28] = Oral bioavailability in BCRP knockout […]; settings: in vivo
[29] = Half life in MRP2 knockout Sprague-Dawley rat at 20 mg/kg, po by LC-MS/MS analysis; parameters: dose 20 mg/kg, route oral; settings: in vivo; in short: as §2
[30] = Half life in MRP2-deficient Wistar rat at 5 mg/kg, po by LC-MS/MS analysis; parameters: dose 5 mg/kg, route oral; settings: in vivo; in short: as §4
[31] = Volume of distribution at steady state in MRP2-deficient Wistar rat at 5 mg/kg, iv by LC-MS/MS analysis; parameters: dose 5 mg/kg, route intravenous; settings: in vivo, read-out: Vdss; in short: as §4
[32] = AUC (infinity) in BCRP knockout Sprague-Dawley rat at 5 mg/kg, iv by LC-MS/MS analysis; parameters: time infinity, dose 5 mg/kg, route intravenous; settings: plasma; in short: as §3
[33] = Tmax in MRP2-deficient Wistar rat at 5 mg/kg, po by LC-MS/MS analysis; parameters: dose 5 mg/kg, route oral; settings: in vivo
[34] = Clearance in MRP2 knockout Sprague-Dawley rat at 5 mg/kg, iv by LC-MS/MS analysis; parameters: dose 5 mg/kg, route intravenous; settings: in vivo; in short: as §3
[35] = Cmax in wild-type Wistar rat at 5 mg/kg, po by LC-MS/MS analysis; parameters: dose 5 mg/kg, route oral; settings: in vivo
[36] = Tmax in BCRP knockout Sprague-Dawley rat at 20 mg/kg, po by LC-MS/MS analysis; parameters: dose 20 mg/kg, route oral; settings: in vivo; in short: as §1
[37] = Oral bioavailability in MRP2 knockout Sprague-Dawley rat at 20 mg/kg by LC-MS/MS analysis; settings: in vivo; in short: as §2

Tmax [1]: 0.25 h
Cmax [2]: 144 ng/mL
Vd [3]: 0.408 L/kg
Tmax [4]: 0.3 h
Vd [5]: 0.285 L/kg
Vd [6]: 0.168 L/kg
Tmax [7]: 0.25 h
Tmax [8]: 0.5 h
half-life [9]: 1.9 h
clearance [10]: 13.5 mL/min/kg
half-life [11]: 4 h
half-life [12]: 1 h
bioavailability [13]: 1.5%
AUC(0-inf) [14]: 12300 ng·h/mL
AUC(0-inf) [15]: 6260 ng·h/mL
AUC(0-inf) [16]: 1810 ng·h/mL
AUC(0-inf) [17]: 8400 ng·h/mL
half-life [18]: 4.3 h
half-life [19]: 2.3 h
Cmax [20]: 3870 ng/mL
bioavailability [21]: 3.8%
clearance [22]: 10.9 mL/min/kg
half-life [23]: 2.1 h
bioavailability [24]: 1.4%
AUC(0-inf) [25]: 7730 ng·h/mL
clearance [26]: 10.4 mL/min/kg
clearance [27]: 7.8 mL/min/kg
bioavailability [28]: 37%
half-life [29]: 3.8 h
half-life [30]: 2.3 h
Vd [31]: 0.839 L/kg
AUC(0-inf) [32]: 10700 ng·h/mL
Tmax [33]: 0.25 h
clearance [34]: 22 mL/min/kg
Cmax [35]: 490 ng/mL
Tmax [36]: 0.6 h
bioavailability [37]: 4%
Compound: O=C(O)c1cc(/N=N/c2ccc(S(=O)(=O)Nc3ccccn3)cc2)ccc1O [SULFASALAZINE]

Source: ChEMBL document CHEMBL3526049 (Drug Metab Dispos, 2012)
